Drawing on ChEMBL document CHEMBL1154352, “Toll-like receptor 7 selective synthetic oligoribonucleotide agonists: synthesis and structure-activity relationship studies” (J Med Chem, 2009), this text covers fold change (FC), Activity and IFN-alpha for one compound.

In experiment [1] the target is T1, Toll-like receptor 8 (Homo sapiens) (UniProt Q9NR97).
T1 sequence (whole entry): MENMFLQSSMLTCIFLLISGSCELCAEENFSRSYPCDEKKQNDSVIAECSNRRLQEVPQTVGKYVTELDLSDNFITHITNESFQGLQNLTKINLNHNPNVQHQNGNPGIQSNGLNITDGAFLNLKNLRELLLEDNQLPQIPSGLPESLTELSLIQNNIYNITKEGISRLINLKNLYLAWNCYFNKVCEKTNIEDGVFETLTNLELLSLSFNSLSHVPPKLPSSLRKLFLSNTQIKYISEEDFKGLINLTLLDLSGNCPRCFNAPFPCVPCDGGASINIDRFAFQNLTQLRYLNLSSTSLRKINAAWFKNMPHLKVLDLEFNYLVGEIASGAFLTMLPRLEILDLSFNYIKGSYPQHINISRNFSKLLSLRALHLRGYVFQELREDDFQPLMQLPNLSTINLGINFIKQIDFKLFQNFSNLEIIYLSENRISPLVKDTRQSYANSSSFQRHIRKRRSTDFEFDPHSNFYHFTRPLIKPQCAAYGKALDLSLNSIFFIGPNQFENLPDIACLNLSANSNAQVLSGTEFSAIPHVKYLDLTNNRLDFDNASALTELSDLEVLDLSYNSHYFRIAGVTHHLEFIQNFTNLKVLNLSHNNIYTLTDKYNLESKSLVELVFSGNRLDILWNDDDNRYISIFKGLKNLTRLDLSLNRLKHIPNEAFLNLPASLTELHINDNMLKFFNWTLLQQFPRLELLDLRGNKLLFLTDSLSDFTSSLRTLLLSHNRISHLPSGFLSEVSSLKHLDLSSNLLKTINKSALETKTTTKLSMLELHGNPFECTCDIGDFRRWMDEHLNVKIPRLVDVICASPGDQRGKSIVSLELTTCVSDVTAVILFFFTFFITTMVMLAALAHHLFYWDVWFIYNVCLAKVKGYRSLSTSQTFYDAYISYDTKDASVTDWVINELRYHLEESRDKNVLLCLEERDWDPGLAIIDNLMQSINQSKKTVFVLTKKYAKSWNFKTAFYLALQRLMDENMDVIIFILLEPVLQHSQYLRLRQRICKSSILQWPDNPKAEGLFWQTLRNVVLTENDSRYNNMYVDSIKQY
The experiment is described as follows: Activation of human TLR8 expressed in HEK293XL assessed as fold induction of NF-kappaB activity at 50 ug/ml after 18 hrs by reporter gene assay relative to control. The method, boiled down:
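HEK293 cells stably expressing human TLR7 or TLR8, transiently transfected with SEAP reporter plasmid; medium replaced, SIMRA compounds added, 18 h incubation. Supernatant SEAP measured by QuantiBlue; expressed as fold increase in NF-κB activity over PBS control. Tabulated data at 50 μg/mL, representative of three independent experiments.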
(In general: A reporter such as luciferase makes a cellular process visible.)

The target of experiment [2] is T2, Toll-like receptor 9 (Mus musculus) (UniProt Q9EQU3).
T2 sequence (whole entry): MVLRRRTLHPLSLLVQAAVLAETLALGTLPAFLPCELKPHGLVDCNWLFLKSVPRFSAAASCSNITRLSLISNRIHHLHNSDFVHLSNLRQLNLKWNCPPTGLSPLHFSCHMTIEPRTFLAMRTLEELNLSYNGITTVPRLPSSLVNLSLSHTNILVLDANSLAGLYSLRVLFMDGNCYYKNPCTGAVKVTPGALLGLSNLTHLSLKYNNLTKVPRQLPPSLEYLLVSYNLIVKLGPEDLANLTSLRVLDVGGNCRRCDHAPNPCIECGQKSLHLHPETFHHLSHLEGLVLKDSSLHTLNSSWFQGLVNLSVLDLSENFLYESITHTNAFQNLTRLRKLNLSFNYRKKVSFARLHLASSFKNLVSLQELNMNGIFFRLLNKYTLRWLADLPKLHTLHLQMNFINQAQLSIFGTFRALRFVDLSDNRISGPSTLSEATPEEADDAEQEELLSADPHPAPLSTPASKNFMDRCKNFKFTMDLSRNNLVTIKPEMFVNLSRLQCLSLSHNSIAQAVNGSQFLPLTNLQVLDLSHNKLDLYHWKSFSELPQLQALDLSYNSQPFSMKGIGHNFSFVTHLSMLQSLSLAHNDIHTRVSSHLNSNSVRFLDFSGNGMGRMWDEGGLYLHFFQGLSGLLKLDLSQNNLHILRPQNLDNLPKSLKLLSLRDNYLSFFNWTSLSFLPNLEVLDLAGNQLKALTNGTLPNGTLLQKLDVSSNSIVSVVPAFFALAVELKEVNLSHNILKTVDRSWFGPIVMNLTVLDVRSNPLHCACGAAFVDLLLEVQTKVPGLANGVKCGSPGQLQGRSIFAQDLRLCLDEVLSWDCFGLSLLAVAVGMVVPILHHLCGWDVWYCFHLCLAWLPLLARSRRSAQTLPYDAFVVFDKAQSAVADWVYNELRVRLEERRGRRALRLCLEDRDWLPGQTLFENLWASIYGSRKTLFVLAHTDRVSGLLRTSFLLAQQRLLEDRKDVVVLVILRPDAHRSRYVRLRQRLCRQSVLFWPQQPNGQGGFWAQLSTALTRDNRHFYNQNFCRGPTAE
The experiment is described as follows: Activation of mouse TLR9 expressed in HEK293 assessed as induction of NF-kappaB activity reporter gene assay. In kind it is cell-based.

The test system of experiment [3] is PBMC. The experiment is described as follows: Immunomodulatory activity in human PBMC assessed as induction of IL12 at 100 ug/ml after 24 hrs. Format: functional, cell-based. The method, boiled down: (§1)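 Human PBMCs plated at 5 × 10^6 cells/mL; compounds dissolved in PBS added at various concentrations, 37 °C for 24 h. Supernatant cytokines/chemokines quantified with human Luminex multiplex kit.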

The subject of experiment [4] is PBMC. The experiment is described as follows: Immunomodulatory activity in human PBMC assessed as induction of TNFalpha at 100 ug/ml after 24 hrs. In kind it is functional, cell-based. The method, boiled down:
as §1

The test system of experiment [5] is PBMC. The experiment is described as follows: Immunomodulatory activity in human PBMC assessed as induction of IFN-alpha at 100 ug/ml after 24 hrs.

Activity calls are given as the source filed them. The rule behind the calls is not given here.

On to `Nc1ncnc2c1ncn2[C@@H]1O[C@H](CO)[C@@H](OP(=O)(S)OC[C@H]2O[C@@H](n3cnc4c(N)ncnc43)[C@H](O)[C@@H]2OP(=O)(S)OC[C@H]2O[C@@H](n3cnc4c(N)ncnc43)[C@H](O)[C@@H]2OP(=O)(S)OC[C@H]2O[C@@H](n3cnc4c(N)ncnc43)[C@H](O)[C@@H]2OP(=O)(S)OC[C@H]2O[C@@H](n3cnc4c(N)ncnc43)[C@H](O)[C@@H]2OP(=O)(S)OC[C@H]2O[C@@H](n3cnc4c(N)ncnc43)[C@H](O)[C@@H]2OP(=O)(S)OC[C@H]2O[C@@H](n3cnc4c(N)ncnc43)[C@H](O)[C@@H]2OP(=O)(S)OC[C@H]2O[C@@H](n3cnc4c(N)ncnc43)[C@H](O)[C@@H]2OP(=O)(S)OC[C@H]2O[C@@H](n3cnc4c(N)ncnc43)[C@H](O)[C@@H]2OP(=O)(S)OC[C@H]2O[C@@H](n3cnc4c(N)ncnc43)[C@H](O)[C@@H]2OP(=O)(S)OC[C@H]2O[C@@H](n3cnc4c(N)ncnc43)[C@H](O)[C@@H]2OP(=O)(S)OCC(O)COP(=O)(S)O[C@H]2[C@@H](O)[C@H](n3cnc4c(N)ncnc43)O[C@@H]2COP(=O)(S)O[C@H]2[C@@H](O)[C@H](n3cnc4c(N)ncnc43)O[C@@H]2COP(=O)(S)O[C@H]2[C@@H](O)[C@H](n3cnc4c(N)ncnc43)O[C@@H]2COP(=O)(S)O[C@H]2[C@@H](O)[C@H](n3cnc4c(N)ncnc43)O[C@@H]2COP(=O)(S)O[C@H]2[C@@H](O)[C@H](n3cnc4c(N)ncnc43)O[C@@H]2COP(=O)(S)O[C@H]2[C@@H](O)[C@H](n3cnc4c(N)ncnc43)O[C@@H]2COP(=O)(S)O[C@H]2[C@@H](O)[C@H](n3cnc4c(N)ncnc43)O[C@@H]2COP(=O)(S)O[C@H]2[C@@H](O)[C@H](n3cnc4c(N)ncnc43)O[C@@H]2COP(=O)(S)O[C@H]2[C@@H](O)[C@H](n3cnc4c(N)ncnc43)O[C@@H]2COP(=O)(S)O[C@H]2[C@@H](O)[C@H](n3cnc4c(N)ncnc43)O[C@@H]2COP(=O)(S)O[C@H]2[C@@H](O)[C@H](n3cnc4c(N)ncnc43)O[C@@H]2CO)[C@H]1O` (stereo not given in full), for which the fold change (FC) in experiment [1] is 0.7. In addition, in experiment [2], the outcome was inactive. In addition, the Activity was 183 pg/mL in experiment [3] and 1.6 pg/mL in experiment [4]. In experiment [5], the IFN-alpha was determined as 0 pg/mL.
